Measurements: ChEMBL document CHEMBL2169837 (J Med Chem, 2012)
Active and inactive are the calls of the source. The calls are words filed in the database; no cut-off is given here.

Experiments:
Vasopressin V1a receptor [1] = target: T1, Vasopressin V1a receptor (Homo sapiens, UniProt P37288); experiment: Binding affinity to SNAP-tagged vasopressin V1a receptor expressed in COS7 cells assessed as interaction with vasopressin V2/V1a receptor dimer after 1 hr by FRET assay; type: cell-based; settings: COS-7
Method in brief: (§1)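 Cos7 cells expressing SNAP-V1a, SNAP-V2 or both, 50000 cells/well. Incubated overnight at 4 °C with one donor plus one acceptor fluorescent ligand, each near its Kd. Signal given as %ΔF from the 665/620 ratio (excitation 335 nm) against mock cells. Receptor expression measured by SNAP-Lumi4-Tb labeling (100 nM, 1 h, room temperature), read at 620 nm.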
Target sequence in this assay (P37288 whole entry, looked up): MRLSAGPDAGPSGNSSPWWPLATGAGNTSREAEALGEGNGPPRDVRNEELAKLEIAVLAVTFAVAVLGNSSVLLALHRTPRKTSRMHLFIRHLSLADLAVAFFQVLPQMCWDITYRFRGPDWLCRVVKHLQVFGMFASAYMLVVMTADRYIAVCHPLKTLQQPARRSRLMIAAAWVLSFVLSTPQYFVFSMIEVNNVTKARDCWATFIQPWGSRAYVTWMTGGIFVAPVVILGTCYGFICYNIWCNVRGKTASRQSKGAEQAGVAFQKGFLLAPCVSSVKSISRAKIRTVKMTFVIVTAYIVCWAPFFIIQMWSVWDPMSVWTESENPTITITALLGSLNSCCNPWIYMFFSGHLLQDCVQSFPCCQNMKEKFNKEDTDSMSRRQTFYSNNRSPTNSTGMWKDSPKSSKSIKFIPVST

Vasopressin V1a receptor [2] = target: T1, Vasopressin V1a receptor; experiment: Binding affinity to SNAP-tagged vasopressin V1a receptor expressed in COS7 cells after 1 hr by FRET assay; type: cell-based; settings: COS-7; method in brief: as §1
Target sequence in this assay (P37288 whole entry, looked up): as above

Oxytocin receptor [3] = target: T2, Oxytocin receptor (Homo sapiens, UniProt P30559); experiment: Binding affinity to oxytocin receptor
T2 sequence (P30559 whole entry): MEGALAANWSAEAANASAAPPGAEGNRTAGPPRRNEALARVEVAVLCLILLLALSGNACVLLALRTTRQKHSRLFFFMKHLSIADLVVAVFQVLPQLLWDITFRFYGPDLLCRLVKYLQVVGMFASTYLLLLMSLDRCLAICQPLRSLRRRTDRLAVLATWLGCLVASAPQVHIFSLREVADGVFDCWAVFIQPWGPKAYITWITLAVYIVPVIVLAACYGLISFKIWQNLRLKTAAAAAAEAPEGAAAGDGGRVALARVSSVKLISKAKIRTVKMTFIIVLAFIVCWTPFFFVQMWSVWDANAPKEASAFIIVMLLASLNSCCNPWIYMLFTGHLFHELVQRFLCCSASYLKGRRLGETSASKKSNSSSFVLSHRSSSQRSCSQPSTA
Method in brief: (§2)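 Membranes (5 μg protein) from CHO cells stably expressing human V2R, V1aR, V1bR or OTR. Incubated 30 min at 30 °C in 50 mM Tris-HCl pH 7.4, 5 mM MgCl2, 1 mg/mL BSA with [3H]-AVP (1−2 nM) and competitor from 100 pM to 100 μM. Nonspecific binding with 10 μM AVP. GF/C filtration; Ki by nonlinear least-squares regression. Triplicate, at least three membrane batches.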

[4] = target: Vasopressin V2 receptor (Oryctolagus cuniculus); experiment: Binding affinity to vasopressin V2 receptor
Vasopressin V2 receptor [5] = target: T3, Vasopressin V2 receptor (Homo sapiens, UniProt P30518); experiment: Displacement of [3H]-AVP from human vasopressin V2 receptor expressed in CHO cells after 30 mins; type: cell-based
Vasopressin V2 receptor [6] = target: T3, Vasopressin V2 receptor; experiment: Agonist activity at human vasopressin V2 receptor expressed in CHO cells assessed as cAMP accumulation after 30 mins by TR-FRET based HTRF assay; type: functional, cell-based
Method in brief: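 CHO cells stably expressing human V2R, 5 × 10^3 per well on polyornithine, used 24 h after seeding. Cells lysed and cAMP read by HTRF (TR-FRET). Kact/Kinact from three independent experiments in triplicate, mean ± SEM.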

Vasopressin V2 receptor [7] = target: T3, Vasopressin V2 receptor; experiment: Antagonist activity at human vasopressin V2 receptor expressed in CHO cells assessed as inhibition of AVP-induced cAMP accumulation after 30 mins by TR-FRET based HTRF assay; type: functional, cell-based
Method in brief: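 CHO cells stably expressing human V2R, 5 × 10^3 per well on polyornithine, used 24 h after seeding. Incubated 30 min at 37 °C with compound (10−12 to 10−5 M) plus phosphodiesterase inhibitor RO 201724 0.1 mM. Antagonist mode run with 1 nM AVP. Cells lysed and cAMP read by HTRF (TR-FRET). Kact/Kinact from three independent experiments in triplicate, mean ± SEM.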

Vasopressin V1a receptor [8] = target: T1, Vasopressin V1a receptor; experiment: Binding affinity to vasopressin V1a receptor; method in brief: as §2
Target sequence in this assay (P37288 whole entry): as the sequence (P37288 whole entry, looked up) above

[9] = Binding affinity to vasopressin V2 receptor in rabbit kidney membranes; type: cell membranes, Oryctolagus cuniculus, Membrane
Vasopressin V2 receptor [10] = target: T3, Vasopressin V2 receptor; experiment: Binding affinity to SNAP-tagged vasopressin V2 receptor expressed in COS7 cells after 1 hr by FRET assay; type: cell-based; settings: COS-7; method in brief: as §1
Oxytocin receptor [11] = target: T2, Oxytocin receptor; experiment: Displacement of [3H]-AVP from human oxytocin receptor expressed in CHO cells after 30 mins; type: cell-based
[12] = target: T4, Vasopressin V1b receptor (Homo sapiens) (UniProt P47901); experiment: Displacement of [3H]-AVP from human vasopressin V1b receptor expressed in CHO cells at 10 uM after 30 mins; type: cell-based
T4 sequence (whole entry): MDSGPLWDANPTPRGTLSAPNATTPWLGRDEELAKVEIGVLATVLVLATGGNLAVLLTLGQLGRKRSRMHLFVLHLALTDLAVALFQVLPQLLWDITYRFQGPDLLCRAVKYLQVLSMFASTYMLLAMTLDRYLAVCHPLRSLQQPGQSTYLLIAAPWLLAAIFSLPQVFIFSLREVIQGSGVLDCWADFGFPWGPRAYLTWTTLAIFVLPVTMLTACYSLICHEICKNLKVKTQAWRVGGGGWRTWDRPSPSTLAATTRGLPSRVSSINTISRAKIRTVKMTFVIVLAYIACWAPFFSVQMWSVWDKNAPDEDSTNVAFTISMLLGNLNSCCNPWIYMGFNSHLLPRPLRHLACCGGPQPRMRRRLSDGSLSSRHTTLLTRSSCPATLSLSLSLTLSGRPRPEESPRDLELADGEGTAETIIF
Method in brief: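 Human OTR, V1aR or V1bR membranes from CHO cells, [3H]-AVP displacement with compound at a single 10 μM concentration, 30 min at 30 °C in Tris-HCl pH 7.4/MgCl2/BSA buffer.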

Vasopressin V2 receptor [13] = target: T3, Vasopressin V2 receptor; experiment: Binding affinity to SNAP-tagged vasopressin V2 receptor expressed in COS7 cells assessed as interaction with vasopressin V2/V1a receptor dimer after 1 hr by FRET assay; type: cell-based; settings: COS-7; method in brief: as §1
Vasopressin V2 receptor [14] = target: T3, Vasopressin V2 receptor; experiment: Binding affinity to SNAP-tagged vasopressin V2 receptor expressed in HEK293 cells after 1 hr by TR-FRET assay; type: cell-based
Method in brief: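 HEK 293T cells electroporated with SNAP-tag–V2R and grown 48 h. Receptor labeled 1 h at 37 °C with SNAP-Lumi4-Tb (100 nM) or SNAP-RED (300 nM), then washed. Rising fluorescent-ligand concentrations added and incubated overnight at 4 °C. TR-FRET read with excitation 340 nm, emission 620/665 nm. Nonspecific binding taken with 10 μM unlabeled ligand. Kd from saturation, three experiments in triplicate.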

Homo sapiens = organism: Homo sapiens; experiment: Selectivity ratio of Ki for human oxytocin receptor to Ki for human vasopressin V2 receptor
Vasopressin V1a receptor [15] = target: T1, Vasopressin V1a receptor; experiment: Displacement of [3H]-AVP from human vasopressin V1a receptor expressed in CHO cells after 30 mins; type: cell-based
Target sequence in this assay (P37288 whole entry): as the sequence (P37288 whole entry, looked up) above

Vasopressin V1b receptor = target: T5, Vasopressin V1b receptor (Homo sapiens, UniProt P47901); experiment: Displacement of [3H]-AVP from human vasopressin V1b receptor expressed in CHO cells after 30 mins; type: cell-based
T5 sequence (P47901 whole entry): T4 sequence (whole entry)

T3 sequence (P30518 whole entry): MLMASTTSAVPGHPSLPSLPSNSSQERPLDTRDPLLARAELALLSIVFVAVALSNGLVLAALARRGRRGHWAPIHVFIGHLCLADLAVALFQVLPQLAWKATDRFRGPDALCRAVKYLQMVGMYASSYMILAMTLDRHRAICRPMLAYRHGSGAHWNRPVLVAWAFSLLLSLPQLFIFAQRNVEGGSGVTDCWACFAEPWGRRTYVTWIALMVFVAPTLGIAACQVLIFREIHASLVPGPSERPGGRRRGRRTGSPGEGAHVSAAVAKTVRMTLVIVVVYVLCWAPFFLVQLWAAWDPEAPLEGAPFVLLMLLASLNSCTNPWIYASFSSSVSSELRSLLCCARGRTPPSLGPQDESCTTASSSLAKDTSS

Activity (Vasopressin V1a receptor [1])	Activity (Vasopressin V1a receptor [2])	Ki (Oxytocin receptor [3])	Ki [4]	Ki (Vasopressin V2 receptor [5])	Activity (Vasopressin V2 receptor [6])	inhibition (Vasopressin V2 receptor [7])	Ki (Vasopressin V1a receptor [8])	Ki [9]	Activity (Vasopressin V2 receptor [10])	Ki (Oxytocin receptor [11])	inhibition [12]	Activity (Vasopressin V2 receptor [13])	Kd (Vasopressin V2 receptor [14])	Ratio Ki (Homo sapiens)	Kb (Vasopressin V2 receptor [7])	Ki (Vasopressin V1a receptor [15])	Ki (Vasopressin V1b receptor)	Compound
Active	Active																	COc1ccc(C[C@@H](NC(=O)CCc2ccc(O)cc2)C(=O)N[C@@H](Cc2ccccc2)C(=O)N[C@@H](CCC(N)=O)C(=O)N[C@@H](CC(N)=O)C(=O)N[C@@H](CCCNC(=N)N)C(=O)N2CCC[C@H]2C(=O)N[C@@H](CCCCNC(=O)CCCCC2(C)C(/C=C/C=C/C=C3\N(CCCS(=O)(=O)O)c4ccc(S(=O)(=O)[O-])cc4C3(C)C)=[N+](CCCS(=O)(=O)O)c3ccc(S(=O)(=O)O)cc32)C(N)=O)cc1 (some centres not stated)
		30 nM	7.2 nM	2.68 nM	inactive	Dose-dependent effect	8.1 nM	7.2 nM										Cc1ccccc1C(=O)Nc1ccc(C(=O)N2CCCCc3ccccc32)cc1
				5.69 nM	inactive	Dose-dependent effect			Active	184 nM	< 50%	Active	1.38 nM	32	0.1 nM	621 nM	> 10000 nM	CCN1/C(=C/C=C/C=C/C2=[N+](CC)c3ccc(S(=O)(=O)[O-])cc3C2(C)C)C(C)(CCCC(=O)NCCn2cc(CNC(=O)CCC(=O)NC3CCCN(C(=O)c4ccc(NC(=O)c5ccccc5-c5ccccc5)cc4)c4ccccc43)nn2)c2cc(S(=O)(=O)O)ccc21 (configuration not stated)
		63 nM	7.5 nM		inactive	Dose-dependent effect	14.1 nM	7.6 nM										O=C(Nc1ccc(C(=O)N2CCCCc3ccccc32)cc1)c1ccccc1-c1ccccc1
